Source: ChEMBL document CHEMBL4177764 (J Med Chem, 2018)
Active and inactive are the calls of the source. The calls are words filed in the database; no cut-off is given here.

Key:
[1] = molecular target: T1, ALK tyrosine kinase receptor (Homo sapiens, UniProt Q9UM73); assay: Induction of ALK degradation in human CHLA20 cells at 100 nM after 4 hrs in presence of ABCB1 inhibitor tariquidar by immunoblot method; assay type: cell-based
Outline: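 CHLA20 cells were co-treated with 125 nM tariquidar, then treated with 100 nM compound over a time course. ALK was read by immunoblot.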

SH-SY5Y [2] = assay: Antiproliferative activity against human SH-SY5Y cells after 72 hrs by CellTiter-Glo luminescent cell viability assay; assay type: functional, cell-based
Homo sapiens [3] = species on record: Homo sapiens; assay: Antiproliferative activity against human CHLA20 cells after 72 hrs by CellTiter-Glo luminescent cell viability assay; assay type: functional, cell-based
[4] = molecular target: Protein cereblon (Homo sapiens) (UniProt Q96SW2); assay: Displacement of Atto565-Lenalidomide from CRBN fused with DDB1deltaB (unknown origin) by fluorescence polarization assay
Sequence of Protein cereblon (Homo sapiens) (Q96SW2 whole entry, the tested form may be a part): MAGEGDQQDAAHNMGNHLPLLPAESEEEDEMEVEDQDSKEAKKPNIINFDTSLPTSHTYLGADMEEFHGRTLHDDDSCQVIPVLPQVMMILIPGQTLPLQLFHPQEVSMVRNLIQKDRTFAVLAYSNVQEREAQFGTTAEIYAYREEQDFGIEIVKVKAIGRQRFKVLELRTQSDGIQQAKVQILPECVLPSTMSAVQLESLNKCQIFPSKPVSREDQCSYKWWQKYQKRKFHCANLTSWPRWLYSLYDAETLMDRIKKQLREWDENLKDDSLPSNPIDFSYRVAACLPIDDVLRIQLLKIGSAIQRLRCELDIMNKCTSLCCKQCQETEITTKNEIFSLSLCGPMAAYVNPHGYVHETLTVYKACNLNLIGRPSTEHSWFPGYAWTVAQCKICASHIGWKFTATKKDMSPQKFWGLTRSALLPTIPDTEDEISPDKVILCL

SU-DHL-1 = assay: Antiproliferative activity against human SU-DHL1 cells after 72 hrs by CellTiter-Glo luminescent cell viability assay; assay type: functional, cell-based
KARPAS-299 = assay: Antiproliferative activity against human KARPAS299 cells after 72 hrs by CellTiter-Glo luminescent cell viability assay; assay type: functional, cell-based
SH-SY5Y [5] = assay: Antiproliferative activity against human SH-SY5Y cells after 72 hrs in presence of ABCB1 inhibitor tariquidar by CellTiter-Glo luminescent cell viability assay; assay type: functional, cell-based
Homo sapiens [6] = species on record: Homo sapiens; assay: Antiproliferative activity against human CHLA20 cells after 72 hrs in presence of ABCB1 inhibitor tariquidar by CellTiter-Glo luminescent cell viability assay; assay type: functional, cell-based
[7] = molecular target: T1, ALK tyrosine kinase receptor; assay: Induction of ALK degradation in human Kelly cells at 100 nM after 8 hrs by immunoblot method; assay type: cell-based
Outline: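 Kelly cells were treated with 100 nM compound for varying times and lysed at each time point. ALK levels were read by immunoblot.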

NCI-H3122 = assay: Antiproliferative activity against human NCI-H3122 cells after 72 hrs by CellTiter-Glo luminescent cell viability assay; assay type: functional, cell-based
[8] = molecular target: Signal transducer and activator of transcription 3 (Homo sapiens) (UniProt P40763); assay: Inhibition of STAT3 phosphorylation at Y705 in human CHLA20 cells at 250 nM after 6 to 48 hrs in presence of ABCB1 inhibitor tariquidar by immunoblot method; assay type: cell-based
Sequence of Signal transducer and activator of transcription 3 (Homo sapiens) (P40763 whole entry): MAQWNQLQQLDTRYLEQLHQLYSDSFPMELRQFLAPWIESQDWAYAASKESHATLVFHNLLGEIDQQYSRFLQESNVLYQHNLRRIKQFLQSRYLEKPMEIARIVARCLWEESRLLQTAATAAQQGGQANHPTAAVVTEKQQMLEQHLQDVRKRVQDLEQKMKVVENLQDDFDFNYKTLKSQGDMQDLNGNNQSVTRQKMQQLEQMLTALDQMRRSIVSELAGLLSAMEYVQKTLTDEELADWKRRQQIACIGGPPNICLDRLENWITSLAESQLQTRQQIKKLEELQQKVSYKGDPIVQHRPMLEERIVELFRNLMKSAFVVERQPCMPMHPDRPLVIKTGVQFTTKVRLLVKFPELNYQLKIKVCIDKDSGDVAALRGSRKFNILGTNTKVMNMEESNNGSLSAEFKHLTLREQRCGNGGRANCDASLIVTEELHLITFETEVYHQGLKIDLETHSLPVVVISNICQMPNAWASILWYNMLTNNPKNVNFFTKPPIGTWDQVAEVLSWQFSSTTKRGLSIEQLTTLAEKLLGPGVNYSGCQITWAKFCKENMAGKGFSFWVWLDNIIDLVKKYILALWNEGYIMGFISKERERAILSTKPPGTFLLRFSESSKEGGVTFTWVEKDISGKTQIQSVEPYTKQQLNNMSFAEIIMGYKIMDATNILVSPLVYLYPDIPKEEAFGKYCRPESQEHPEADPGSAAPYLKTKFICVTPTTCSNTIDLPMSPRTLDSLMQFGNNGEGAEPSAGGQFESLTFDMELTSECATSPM

[9] = molecular target: Signal transducer and activator of transcription 3 (Homo sapiens) (UniProt P40763); assay: Inhibition of STAT3 phosphorylation at Y705 in human Kelly cells at 250 nM after 6 to 48 hrs by immunoblot method; assay type: cell-based

T1 sequence (Q9UM73 19-1620 limits assumed): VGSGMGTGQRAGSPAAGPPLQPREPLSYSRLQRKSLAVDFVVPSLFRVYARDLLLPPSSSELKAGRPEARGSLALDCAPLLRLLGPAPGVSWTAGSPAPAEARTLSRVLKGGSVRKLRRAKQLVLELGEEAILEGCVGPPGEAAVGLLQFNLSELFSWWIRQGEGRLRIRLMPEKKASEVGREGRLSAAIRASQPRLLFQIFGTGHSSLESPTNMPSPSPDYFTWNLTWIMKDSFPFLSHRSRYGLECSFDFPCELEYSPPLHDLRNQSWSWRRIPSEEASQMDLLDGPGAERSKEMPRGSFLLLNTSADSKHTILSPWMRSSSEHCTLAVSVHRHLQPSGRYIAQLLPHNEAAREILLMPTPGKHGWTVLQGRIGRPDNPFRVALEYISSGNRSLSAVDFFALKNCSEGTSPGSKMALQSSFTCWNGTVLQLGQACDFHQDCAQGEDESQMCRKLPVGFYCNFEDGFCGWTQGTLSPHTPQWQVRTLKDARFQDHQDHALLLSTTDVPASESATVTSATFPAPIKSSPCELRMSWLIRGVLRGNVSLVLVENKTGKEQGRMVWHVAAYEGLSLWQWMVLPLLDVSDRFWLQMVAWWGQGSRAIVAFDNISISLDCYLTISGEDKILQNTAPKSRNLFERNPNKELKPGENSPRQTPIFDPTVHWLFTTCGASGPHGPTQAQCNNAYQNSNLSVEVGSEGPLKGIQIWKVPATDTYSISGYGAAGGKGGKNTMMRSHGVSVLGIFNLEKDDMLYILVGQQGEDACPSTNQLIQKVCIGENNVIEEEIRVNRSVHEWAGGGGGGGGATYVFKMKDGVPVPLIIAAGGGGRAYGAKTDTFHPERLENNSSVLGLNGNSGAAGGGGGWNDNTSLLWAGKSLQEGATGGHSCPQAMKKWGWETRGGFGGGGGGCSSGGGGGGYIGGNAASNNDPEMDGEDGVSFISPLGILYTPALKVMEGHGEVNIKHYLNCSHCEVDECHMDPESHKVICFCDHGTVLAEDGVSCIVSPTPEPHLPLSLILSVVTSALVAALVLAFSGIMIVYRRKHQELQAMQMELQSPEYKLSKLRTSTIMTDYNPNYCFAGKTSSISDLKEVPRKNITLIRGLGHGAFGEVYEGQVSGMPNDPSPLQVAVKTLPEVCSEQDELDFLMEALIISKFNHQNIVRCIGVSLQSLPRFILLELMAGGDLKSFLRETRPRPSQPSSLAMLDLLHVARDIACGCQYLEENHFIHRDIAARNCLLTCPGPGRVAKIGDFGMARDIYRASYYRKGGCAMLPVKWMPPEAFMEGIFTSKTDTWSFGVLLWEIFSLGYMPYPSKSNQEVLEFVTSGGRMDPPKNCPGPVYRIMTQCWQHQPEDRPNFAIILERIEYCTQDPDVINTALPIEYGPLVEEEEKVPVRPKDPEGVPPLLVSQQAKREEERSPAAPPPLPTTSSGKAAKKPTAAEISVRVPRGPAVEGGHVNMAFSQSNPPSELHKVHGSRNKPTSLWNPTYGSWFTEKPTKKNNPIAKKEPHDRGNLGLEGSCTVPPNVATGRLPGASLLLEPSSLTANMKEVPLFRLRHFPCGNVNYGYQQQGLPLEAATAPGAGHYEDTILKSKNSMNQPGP

Activity [1]	inhibition [4]	Activity [7]	inhibition [8]	inhibition [9]	Compound	Activity (SH-SY5Y [2])	Activity (Homo sapiens [3])	Activity (SU-DHL-1)	Activity (KARPAS-299)	Activity (SH-SY5Y [5])	Activity (Homo sapiens [6])	Activity (NCI-H3122)
Active	inactive	Active			Cc1cc(Nc2ncc(Cl)c(Nc3ccccc3S(=O)(=O)C(C)C)n2)c(OC(C)C)cc1C1CCN(CCOCCOCCNC(=O)CNc2cccc3c2C(=O)N(C2CCCNC2=O)C3=O)CC1 (stereo unspecified)	inactive	inactive	inactive	inactive	Active	Active	inactive
					COc1cc(N2CCC(N3CCN(C)CC3)CC2)ccc1Nc1ncc(Cl)c(Nc2ccccc2S(=O)(=O)C(C)C)n1	Active	Active	Active	Active	Active	Active	Active
Active	inactive	Active			COc1cc(N2CCN(CCOCCOCCNC(=O)CNc3cccc4c3C(=O)N(C3CCCNC3=O)C4=O)CC2)ccc1Nc1ncc(Cl)c(Nc2ccccc2S(=O)(=O)C(C)C)n1 (stereo unspecified)	inactive	inactive	inactive	inactive	Active	Active	inactive
			inactive	inactive	Cc1cc(Nc2ncc(Cl)c(Nc3ccccc3S(=O)(=O)C(C)C)n2)c(OC(C)C)cc1C1CCNCC1	Active	Active	Active	Active	Active	Active	Active
